According to ChEMBL document CHEMBL1137705, “Study of 5-nitroindazoles' anti-Trypanosoma cruzi mode of action: electrochemical behaviour and ESR spectroscopic studies” (Eur J Med Chem, 2009):
pIC50: −log10 of the molar value. The source made the active and inactive calls. The calls are words filed in the database; no cut-off is given here.

Assays:
[1] = system: Trypanosoma cruzi; assay: Antitrypanosomal activity against Trypanosoma cruzi CL-Brener clone epimastigotes […] measured on […] by Brener method; type: functional, organism-based; conditions: 120 h
Summary of the method: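 CL Brener epimastigotes were grown axenically at 28 °C in BHI-tryptose with 5% FBS. Day-0 inoculum was 1 × 10⁶ cells/mL from a 10-day stationary culture. Drug came from a DMSO stock, with final DMSO ≤0.4%; control had 0.4% DMSO and no drug. A600 was read daily. IC50 was the concentration reducing the day-5 absorbance ratio versus control to 50%.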

[2] = system: Trypanosoma cruzi; assay: Growth inhibition of Trypanosoma cruzi CL-Brener clone epimastigotes […] at 25 uM measured on […] by Brener method; type: functional; conditions: 120 h, read-out: GI
Summary of the method: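 Axenic epimastigote culture (CL Brener) ran at 28 °C in BHI-tryptose with 5% FBS. Start density was 1 × 10⁶ cells/mL, with drug added from a DMSO stock (final ≤0.4%). %GI = {1 − [(Ap − A0p)/(Ac − A0c)]} × 100, using A600 at day 5 and day 0, drug versus drug-free control. Means of three experiments.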

[3] = system: Trypanosoma cruzi; assay: Antitrypanosomal activity against Trypanosoma cruzi SN3 trypomastigotes infected in african green monkey Vero cells assessed as parasite viability at 16.4 uM after 24 hrs by MTT assay; type: functional
[4] = system: Trypanosoma cruzi; assay: Antitrypanosomal activity against Trypanosoma cruzi SN3 trypomastigotes infected in african green monkey Vero cells assessed as parasite viability at 11 uM after 24 hrs by MTT assay; type: functional
Summary of the method: (§1)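 Vero cells were infected with SN-3 metacyclic trypomastigotes, then reinfected at 1 × 10⁶ parasites per 25 cm². Harvested trypomastigotes (1 × 10⁷) were incubated in FBS-RPMI at 37 °C for 24 h with or without compound. MTT was added to an aliquot at 0.5 mg/mL final, 28 °C for 4 h. SDS–HCl solubilisation ran overnight. Read-out was A570, reference 690 nm; untreated parasites = 100% viability.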

[5] = system: Trypanosoma cruzi; assay: Antitrypanosomal activity against Trypanosoma cruzi SN3 trypomastigotes infected in african green monkey Vero cells assessed as parasite viability at 6.6 uM after 24 hrs by MTT assay; type: functional
[6] = system: Trypanosoma cruzi; assay: Antitrypanosomal activity against Trypanosoma cruzi SN3 trypomastigotes infected in african green monkey Vero cells assessed as parasite viability at 12.5 uM after 24 hrs by MTT assay; type: functional
[7] = system: Trypanosoma cruzi; assay: Induction of nitro-anion radical production in epimastigotes form of Trypanosoma cruzi Tulahuen microsomes at 2 mM after 25 mins by ESR spectroscopy; type: functional; conditions: Microsome
[8] = system: Trypanosoma cruzi; assay: Induction of nitro-anion radical production in epimastigotes form of Trypanosoma cruzi Tulahuen microsomes at 1 mM after 25 mins by ESR spectroscopy; type: functional; conditions: Microsome
[9] = system: Trypanosoma cruzi; assay: Antitrypanosomal activity against Trypanosoma cruzi SN3 trypomastigotes infected in african green monkey Vero cells assessed as parasite viability at 22 uM after 24 hrs by MTT assay; type: functional; summary of the method: as §1

Structure (SMILES) | inhibition of growth at 25 µM [2] | further results
CC1CS(=O)(=O)CCN1/N=C/c1ccc([N+](=O)[O-])o1 (configuration not stated) [NIFURTIMOX] | 100% | pIC50 [1]: 5.47
O=[N+]([O-])c1ccc2c(c1)c(O)nn2CCOCCN1CCCCC1 | 9% | –
O=[N+]([O-])c1ccc2c(c1)c(O)nn2CCOCCN1CCSCC1 | 0% | –
O=c1c2cc([N+](=O)[O-])ccc2n2n1CCCCC2 | 4% | –
COc1nn(CCOCCN2CCCCC2)c2ccc([N+](=O)[O-])cc12 | 25% | –
O=c1c2cc([N+](=O)[O-])ccc2n2n1CCOCC2 | 6% | –
CN(C)CCOCCn1nc(OCc2ccccc2)c2cc([N+](=O)[O-])ccc21 | 80% | Activity [3]: 0.56%
O=[N+]([O-])c1ccc2c(c1)c(OCc1ccccc1)nn2CCOCCN1CCSCC1 | 20% | –
CCCCNCCCCCn1nc(OCc2ccccc2)c2cc([N+](=O)[O-])ccc21 | 94% | Activity [4]: -0.37%; pIC50 [1]: 4.96
O=[N+]([O-])c1ccc2c(c1)c(OCc1ccccc1)nn2CCOCCN1CCCCC1 | 24% | –
C[N+](C)([O-])CCOCCn1nc(OCc2ccccc2)c2cc([N+](=O)[O-])ccc21 | 6% | –
O=[N+]([O-])c1ccc2c(c1)c(OCc1ccccc1)nn2CCCCCN1CCCCC1 | 100% | Activity [5]: 0.29%
CN(C)CCCCCn1nc(OCc2ccccc2)c2ccccc21 | 18% | –
CN(C)CCOCCn1nc(O)c2cc([N+](=O)[O-])ccc21 | 3% | –
O=[N+]([O-])c1ccc2c(c1)c(OCc1ccccc1)nn2CCOCC[N+]1([O-])CCCCC1 | 0% | –
CN(C)CCCCCn1nc(OCc2ccccc2)c2cc([N+](=O)[O-])ccc21 | 100% | Activity [6]: 0.49%
CCCCNCCCCCn1nc(OC)c2cc([N+](=O)[O-])ccc21 | 58% | pIC50 [1]: 4.66; Activity [7]: Active; Activity [8]: Active; Activity [9]: 40.04%
